Assay results as given in ChEMBL document CHEMBL1126910, “18F-labeled benzamides for studying the dopamine D2 receptor with positron emission tomography” (J Med Chem, 1993).
One block for each compound: values may come before it.

What was measured:
[1] = system: Rattus norvegicus; experiment: In vivo blood concentration of [18F]-labeled compound by rat brain at 30 min; assay type: functional, organism-based
Method in brief: (§1)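 Sprague–Dawley rats (200–300 g) under ketamine/xylazine anesthesia given 0.5–1.0 mL of 0.9% saline containing 18F-labeled ligand (20–150 μCi) i.v. via femoral vein. Killed by decapitation at set times (5 min to 5 h). A blood sample was taken and gamma-counted, expressed as % ID/g of blood. Mean ± SEM, n = 4-8.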

[2] = system: Rattus norvegicus; experiment: In vivo brain uptake of [18F]-labeled compound by rat brain at 4 hr; assay type: functional, organism-based
Method in brief: (§2)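 Sprague–Dawley rats (200–300 g), anesthetized with ketamine/xylazine, received 18F-labeled ligand (20–150 μCi) in 0.5–1.0 mL 0.9% saline i.v. (femoral vein). Decapitated at set intervals from 5 min to 5 h. Whole brain removed, weighed and gamma-counted, expressed as % ID/brain and % ID/g brain. Mean ± SEM, n = 4-8.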

[3] = system: Rattus norvegicus; experiment: In vivo brain uptake of [18F]-labeled compound by rat brain at 1 hr; assay type: functional, organism-based; method in brief: as §2
[4] = target: Serotonin 2 (5-HT2) receptor (Rattus norvegicus, UniProt P30994+P08909+P14842); experiment: In vitro binding affinity on 5-hydroxytryptamine 2 receptor is inhibition of binding of [125I]- I-LSD to P11 cells
Method in brief: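 Competition binding on membranes from P11 cells (pituitary tumor 7315A line, 5-HT2 without D2 or other serotonin subtypes); 0.4–0.5 nM [125I]I-LSD in 50 mM Tris-HCl pH 7.4; 1 μM ketanserin defines nonspecific; 37 °C, 60 min; filtration, gamma counting. IC50 from curve fitting, Ki by Cheng–Prusoff.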

[5] = target: D(3) dopamine receptor (Rattus norvegicus); experiment: In vitro binding affinity on D3 receptor is inhibition of binding of [125I]- NCQ 298 to Sf9 cells infected with recombinant baculovirus
[6] = system: Rattus norvegicus; experiment: In vivo brain uptake of [18F]-labeled compound by rat brain at 3h; assay type: functional, organism-based; method in brief: as §2
[7] = system: Rattus norvegicus; experiment: In vivo blood concentration of [18F]-labeled compound by rat brain at 3h; assay type: functional, organism-based; method in brief: as §1
[8] = target: T1, Adrenergic receptor alpha-2 (Rattus norvegicus, UniProt P22086+P19328+P22909); experiment: In vitro binding affinity on alpha-2 receptor is inhibition of binding of [3H]- rauwolscine to rat cortex
T1 sequence (P22086 whole entry): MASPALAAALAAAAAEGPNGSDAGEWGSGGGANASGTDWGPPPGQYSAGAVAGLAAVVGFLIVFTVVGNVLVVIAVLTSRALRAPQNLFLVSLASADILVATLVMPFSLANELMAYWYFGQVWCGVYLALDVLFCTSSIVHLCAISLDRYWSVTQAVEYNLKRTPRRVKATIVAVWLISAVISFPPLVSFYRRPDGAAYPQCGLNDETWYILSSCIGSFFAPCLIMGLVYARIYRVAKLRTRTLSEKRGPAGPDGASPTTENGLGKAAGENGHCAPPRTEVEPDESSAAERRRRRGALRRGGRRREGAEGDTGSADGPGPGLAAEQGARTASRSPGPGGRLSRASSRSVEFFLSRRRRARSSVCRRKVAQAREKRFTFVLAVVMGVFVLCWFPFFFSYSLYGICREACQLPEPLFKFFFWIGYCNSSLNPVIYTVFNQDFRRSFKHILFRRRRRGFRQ
T1 sequence (P19328 whole entry): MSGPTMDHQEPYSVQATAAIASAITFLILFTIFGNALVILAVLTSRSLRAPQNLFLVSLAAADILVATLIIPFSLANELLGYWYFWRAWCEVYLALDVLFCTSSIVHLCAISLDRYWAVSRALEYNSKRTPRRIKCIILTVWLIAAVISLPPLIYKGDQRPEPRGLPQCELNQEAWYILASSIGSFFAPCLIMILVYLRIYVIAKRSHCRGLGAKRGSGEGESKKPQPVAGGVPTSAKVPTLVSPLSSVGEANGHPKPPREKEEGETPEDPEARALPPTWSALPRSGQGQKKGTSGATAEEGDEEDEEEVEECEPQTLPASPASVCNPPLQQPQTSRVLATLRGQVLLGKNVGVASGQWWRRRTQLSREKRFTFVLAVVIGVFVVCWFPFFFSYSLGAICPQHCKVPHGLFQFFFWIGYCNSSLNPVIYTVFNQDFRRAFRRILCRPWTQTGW
T1 sequence (P22909 whole entry): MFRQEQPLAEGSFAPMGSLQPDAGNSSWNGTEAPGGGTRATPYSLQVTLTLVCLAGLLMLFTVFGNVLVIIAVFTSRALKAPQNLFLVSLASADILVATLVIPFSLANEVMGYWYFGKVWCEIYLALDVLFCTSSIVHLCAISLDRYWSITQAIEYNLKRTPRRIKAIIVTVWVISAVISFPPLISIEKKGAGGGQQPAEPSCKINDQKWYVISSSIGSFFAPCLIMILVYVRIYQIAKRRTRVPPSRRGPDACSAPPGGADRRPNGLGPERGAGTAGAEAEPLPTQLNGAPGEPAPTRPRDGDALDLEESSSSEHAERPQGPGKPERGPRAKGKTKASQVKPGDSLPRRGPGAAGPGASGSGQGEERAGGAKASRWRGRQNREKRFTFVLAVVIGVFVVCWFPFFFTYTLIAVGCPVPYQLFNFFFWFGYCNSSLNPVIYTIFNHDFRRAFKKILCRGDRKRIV
Method in brief: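 Rat cerebral cortex membranes, 2 nM [3H]rauwolscine in 20 mM HEPES pH 7.4, run in triplicate; nonspecific with 10 μM phentolamine; 20 °C, 30 min; glass fiber filtration, liquid scintillation counting. IC50 by curve fitting, converted to Ki via Cheng–Prusoff.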

[9] = system: Rattus norvegicus; experiment: In vivo blood concentration of [18F]-labeled compound by rat brain at 2 hr; assay type: functional, organism-based; method in brief: as §1
[10] = system: Rattus norvegicus; experiment: In vivo blood concentration of [18F]-labeled compound by rat brain at 4 hr; assay type: functional, organism-based; method in brief: as §1
[11] = target: D(2) dopamine receptor (Rattus norvegicus, UniProt P61169); experiment: Inhibition of [125I]- NCQ 298 binding to D2 receptor of rat striatal tissue; assay type: tissue-based, Striatum
[12] = system: Rattus norvegicus; experiment: In vivo blood concentration of [18F]-labeled compound by rat brain at 5 min; assay type: functional, organism-based; method in brief: as §1
[13] = system: Rattus norvegicus; experiment: In vivo blood concentration of [18F]-labeled compound by rat brain at 1 hr; assay type: functional, organism-based; method in brief: as §1
[14] = system: Rattus norvegicus; experiment: In vivo brain uptake of [18F]-labeled compound by rat brain at 2 hr; assay type: functional, organism-based; method in brief: as §2
[15] = Partition coefficient (logP); assay type: physicochemical; conditions: C-18 reversed-phase HPLC
Method in brief: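 Lipophilicity measured as log P by the C-18 reversed-phase HPLC method of Kraak et al.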

[16] = system: Rattus norvegicus; experiment: In vivo brain uptake of [18F]-labeled compound by rat brain at 5 min; assay type: functional, organism-based; method in brief: as §2
[17] = system: Rattus norvegicus; experiment: In vivo brain uptake of [18F]-labeled compound by rat brain at 30 min; assay type: functional, organism-based; method in brief: as §2
[18] = system: Rattus norvegicus; experiment: In vivo blood concentration of [18F]-labeled compound by rat brain at 5 hr; assay type: functional, organism-based; method in brief: as §1
[19] = system: Rattus norvegicus; experiment: In vivo brain uptake of [18F]-labeled compound by rat brain at 5 hr; assay type: functional, organism-based; method in brief: as §2

Sequence of D(2) dopamine receptor (P61169 whole entry): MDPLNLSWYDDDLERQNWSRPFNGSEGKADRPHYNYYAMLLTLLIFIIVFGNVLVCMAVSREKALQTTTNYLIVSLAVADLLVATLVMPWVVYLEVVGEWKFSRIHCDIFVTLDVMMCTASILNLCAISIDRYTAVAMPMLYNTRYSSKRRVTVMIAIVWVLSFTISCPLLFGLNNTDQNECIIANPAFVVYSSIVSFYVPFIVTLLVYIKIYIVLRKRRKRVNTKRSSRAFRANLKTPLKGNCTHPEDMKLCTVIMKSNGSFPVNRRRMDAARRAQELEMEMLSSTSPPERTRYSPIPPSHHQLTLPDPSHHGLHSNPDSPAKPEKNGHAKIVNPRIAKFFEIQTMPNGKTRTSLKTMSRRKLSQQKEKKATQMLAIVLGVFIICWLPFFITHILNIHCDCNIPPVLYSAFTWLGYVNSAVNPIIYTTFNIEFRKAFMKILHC

Structure (SMILES): COc1cccc(C(=O)NC2CCN(Cc3ccc(F)cc3)CC2)c1OC
- ID/g [1]: 0.066%
- ID/brain [2]: 0.17%
- ID/g [2]: 0.11%
- ID/brain [3]: 0.57%
- ID/g [3]: 0.36%
- Ki [4]: 1840 nM
- Ki [5]: 5.91 nM
- ID/brain [6]: 0.38%
- ID/g [6]: 0.25%
- ID/g [7]: 0.017%
- Ki [8]: 3000 nM
- ID/g [9]: 0.029%
- ID/g [10]: 0.01%
- Ki [11]: 0.38 nM
- ID/g [12]: 0.155%
- ID/g [13]: 0.043%
- ID/brain [14]: 0.5%
- ID/g [14]: 0.33%
- logP [15]: 2.83
- ID/brain [16]: 1.28%
- ID/g [16]: 0.81%
- ID/brain [17]: 0.61%
- ID/g [17]: 0.39%
- ID/g [18]: 0.012%
- ID/brain [19]: 0.19%
- ID/g [19]: 0.12%

Structure (SMILES): COc1cc(N)c(Cl)cc1C(=O)NC1CCN(Cc2ccc(F)cc2)CC1
- Ki [4]: 283 nM
- Ki [8]: 1300 nM

Structure (SMILES): COc1cccc(C(=O)NC2CC3CCCC(C2)N3Cc2ccc(F)cc2)c1OC (stereo not drawn)
- ID/g [1]: 0.089%
- ID/brain [2]: 0.36%
- ID/g [2]: 0.22%
- ID/brain [3]: 0.31%
- ID/g [3]: 0.23%
- Ki [4]: 84 nM
- ID/brain [6]: 0.37%
- ID/g [6]: 0.23%
- ID/g [7]: 0.019%
- Ki [8]: 1300 nM
- ID/g [9]: 0.024%
- ID/g [10]: 0.013%
- ID/g [12]: 0.156%
- ID/g [13]: 0.044%
- ID/brain [14]: 0.44%
- ID/g [14]: 0.27%
- logP [15]: 2.86
- ID/brain [16]: 0.64%
- ID/g [16]: 0.39%
- ID/brain [17]: 0.35%
- ID/g [17]: 0.2%
- ID/g [18]: 0.005%
- ID/brain [19]: 0.23%
- ID/g [19]: 0.14%

Structure (SMILES): COc1cccc(C(=O)NC2CC3CCCC(C2)N3Cc2ccccc2)c1OC (stereo not drawn)
- Ki [11]: 0.038 nM

Structure (SMILES): COc1cc(N)c(Cl)cc1C(=O)N[C@@H]1C[C@H]2CCC[C@@H](C1)N2Cc1ccc(F)cc1
- Ki [4]: 2200 nM
- Ki [11]: > 10 nM

Structure (SMILES): CCN1CCC[C@H]1CNC(=O)c1c(O)c(I)cc(OC)c1OC [IOXIPRIDE]
- Ki [5]: 0.16 nM

Structure (SMILES): COc1cc(Br)cc(C(=O)NC2CC3CCCC(C2)N3Cc2ccc(F)cc2)c1OC (stereo not drawn)
- Ki [4]: 3.1 nM
- Ki [8]: 1900 nM
- Ki [11]: 0.02 nM

Structure (SMILES): COc1cc(N)c(Cl)cc1C(=O)NC1CC2CCCC(C1)N2Cc1ccccc1 (stereo not drawn)
- Ki [11]: 0.036 nM

The next lines start with results.

- Ki [11]: 0.31 nM
Structure (SMILES): COc1cc(Br)cc(C(=O)NC2CCN(Cc3ccccc3)CC2)c1OC

- Ki [4]: 94 nM
- Ki [8]: 3000 nM
Structure (SMILES): COc1cc(Br)cc(C(=O)NC2CCN(Cc3ccc(F)cc3)CC2)c1OC
- ID/g [1]: 0.036%
- ID/brain [2]: 0.21%
- ID/g [2]: 0.12%
- ID/brain [3]: 0.36%
- ID/g [3]: 0.2%
- ID/brain [6]: 0.2%
- ID/g [6]: 0.1%
- ID/g [7]: 0.013%
- ID/g [9]: 0.016%
- ID/g [10]: 0.012%
- ID/g [12]: 0.088%
- ID/g [13]: 0.025%
- ID/brain [14]: 0.27%
- ID/g [14]: 0.14%
- ID/brain [16]: 1.12%
- ID/g [16]: 0.58%
- ID/brain [17]: 0.55%
- ID/g [17]: 0.32%
- ID/g [18]: 0.012%
- ID/brain [19]: 0.2%
- ID/g [19]: 0.12%

- Ki [11]: 0.033 nM
Structure (SMILES): COc1cc(Br)cc(C(=O)NC2CC3CCCC(C2)N3Cc2ccccc2)c1OC (stereo not drawn)

- Ki [4]: 89 nM
- Ki [8]: 600 nM
Structure (SMILES): COc1cc(N)c(Cl)cc1C(=O)NC1CCN(Cc2ccccc2)CC1 [CLEBOPRIDE]

- Ki [11]: 0.63 nM
Structure (SMILES): COc1cccc(C(=O)NC2CCN(Cc3ccccc3)CC2)c1OC
